Results taken from ChEMBL document CHEMBL1124581, “Synthesis and hypolipidemic and antidiabetogenic activities of beta,beta,beta',beta'-tetrasubstituted, long-chain dioic acids” (J Med Chem, 1989).

Tests used:
[1] = species on record: Rattus norvegicus; experiment: Percent of hypolipidemic activity in rats by evaluating the plasma cholesterol level at 0.1%(w/w) in diet for three days; format: functional
In short: (§1)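 Rats treated 3 days with 0.1% (w/w) analogue in diet. Plasma triacylglycerols and cholesterol (mg %) compared with untreated rats (mean ± SD, n = 3).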

[2] = tested on: Rattus norvegicus; experiment: In vivo lipid synthesis as percent of nontreated control by incorporation of 3H20 into 3-beta-hydroxysterols in rat, at 0.1%(w/w) in diet for three days
[3] = species on record: Rattus norvegicus; experiment: Percent of hypolipidemic activity in rats by evaluating the plasma triacylglycerol level at 0.1%(w/w) in diet for three days; format: functional; in short: as §1
[4] = target: Peroxisomal bifunctional enzyme (Rattus norvegicus) (UniProt P07896); experiment: Percent of liver peroxisomal enoyl-CoA hydratase activity in rats
Sequence of Peroxisomal bifunctional enzyme (Rattus norvegicus) (P07896 whole entry, looked up): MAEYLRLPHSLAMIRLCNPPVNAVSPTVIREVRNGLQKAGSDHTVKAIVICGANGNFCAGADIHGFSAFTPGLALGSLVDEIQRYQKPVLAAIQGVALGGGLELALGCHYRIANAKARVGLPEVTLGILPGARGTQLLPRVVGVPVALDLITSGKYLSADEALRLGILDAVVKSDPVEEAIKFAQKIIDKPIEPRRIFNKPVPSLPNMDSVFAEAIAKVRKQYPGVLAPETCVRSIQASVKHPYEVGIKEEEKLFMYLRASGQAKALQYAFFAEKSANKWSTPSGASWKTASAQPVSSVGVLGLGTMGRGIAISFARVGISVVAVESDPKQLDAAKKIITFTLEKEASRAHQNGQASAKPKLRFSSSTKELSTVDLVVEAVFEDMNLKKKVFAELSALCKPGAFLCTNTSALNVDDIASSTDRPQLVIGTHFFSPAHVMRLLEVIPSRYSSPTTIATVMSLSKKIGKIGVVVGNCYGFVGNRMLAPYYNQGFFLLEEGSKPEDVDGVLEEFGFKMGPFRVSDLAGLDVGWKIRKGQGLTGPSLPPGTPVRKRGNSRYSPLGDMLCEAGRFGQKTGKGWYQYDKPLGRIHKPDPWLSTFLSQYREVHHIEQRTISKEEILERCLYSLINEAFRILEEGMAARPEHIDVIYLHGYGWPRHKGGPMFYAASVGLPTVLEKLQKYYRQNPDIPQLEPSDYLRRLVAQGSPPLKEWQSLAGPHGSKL

[5] = tested on: Rattus norvegicus; experiment: In vivo percent inhibition of lipid synthesis, by incorporation of 3H20 into liver saponified fatty acids in rat, at 0.1%(w/w) in diet for three days; format: functional; details: values are per cent of control
In short: (§2)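 Rats fed for 3 consecutive days a carbohydrate-rich fat-free diet containing analogue (0.1% w/w for core-substituted series; 0.25% w/w for chain-length homologues). 10 mCi 3H2O given ip; liver taken 1 h later. 3H2O incorporation into liver saponified fatty acids and 3-β-hydroxysterols is expressed as % of untreated rats (untreated n = 3 or 4, mean ± SD).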

[6] = species on record: Rattus norvegicus; experiment: Inhibition of lipid synthesis, by incorporation of 3H20 into saponified fatty acids in cultured rat hepatocytes; format: functional; details: Hepatocyte, read-out: I50
In short: (§3)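 Cultured rat hepatocytes incubated with varying concentrations of homologue. 3H2O incorporation into saponified fatty acids and 3-β-hydroxysterols measured. I50 = concentration (mM) giving 50% inhibition.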

[7] = species on record: Rattus norvegicus; experiment: Percent inhibition of lipid synthesis by incorporation of 3H20 into saponified fatty acids in rat; format: functional; design: concentration or dose not given beside the values; in short: as §2
[8] = target: Peroxisomal bifunctional enzyme (Rattus norvegicus) (UniProt P07896); experiment: Liver peroxisomal enoyl-CoA hydratase activity in rats
[9] = species on record: Rattus norvegicus; experiment: Inhibition of lipid synthesis, by incorporation of 3H20 into 3-beta-hydroxysterols in cultured rat hepatocytes; format: functional; details: Hepatocyte, read-out: I50; in short: as §3
[10] = target: T1, ATP-citrate synthase (Rattus norvegicus, UniProt P16638); experiment: Inhibition against ATP-citrate lyase in liver; format: tissue-based
T1 sequence (P16638 whole entry): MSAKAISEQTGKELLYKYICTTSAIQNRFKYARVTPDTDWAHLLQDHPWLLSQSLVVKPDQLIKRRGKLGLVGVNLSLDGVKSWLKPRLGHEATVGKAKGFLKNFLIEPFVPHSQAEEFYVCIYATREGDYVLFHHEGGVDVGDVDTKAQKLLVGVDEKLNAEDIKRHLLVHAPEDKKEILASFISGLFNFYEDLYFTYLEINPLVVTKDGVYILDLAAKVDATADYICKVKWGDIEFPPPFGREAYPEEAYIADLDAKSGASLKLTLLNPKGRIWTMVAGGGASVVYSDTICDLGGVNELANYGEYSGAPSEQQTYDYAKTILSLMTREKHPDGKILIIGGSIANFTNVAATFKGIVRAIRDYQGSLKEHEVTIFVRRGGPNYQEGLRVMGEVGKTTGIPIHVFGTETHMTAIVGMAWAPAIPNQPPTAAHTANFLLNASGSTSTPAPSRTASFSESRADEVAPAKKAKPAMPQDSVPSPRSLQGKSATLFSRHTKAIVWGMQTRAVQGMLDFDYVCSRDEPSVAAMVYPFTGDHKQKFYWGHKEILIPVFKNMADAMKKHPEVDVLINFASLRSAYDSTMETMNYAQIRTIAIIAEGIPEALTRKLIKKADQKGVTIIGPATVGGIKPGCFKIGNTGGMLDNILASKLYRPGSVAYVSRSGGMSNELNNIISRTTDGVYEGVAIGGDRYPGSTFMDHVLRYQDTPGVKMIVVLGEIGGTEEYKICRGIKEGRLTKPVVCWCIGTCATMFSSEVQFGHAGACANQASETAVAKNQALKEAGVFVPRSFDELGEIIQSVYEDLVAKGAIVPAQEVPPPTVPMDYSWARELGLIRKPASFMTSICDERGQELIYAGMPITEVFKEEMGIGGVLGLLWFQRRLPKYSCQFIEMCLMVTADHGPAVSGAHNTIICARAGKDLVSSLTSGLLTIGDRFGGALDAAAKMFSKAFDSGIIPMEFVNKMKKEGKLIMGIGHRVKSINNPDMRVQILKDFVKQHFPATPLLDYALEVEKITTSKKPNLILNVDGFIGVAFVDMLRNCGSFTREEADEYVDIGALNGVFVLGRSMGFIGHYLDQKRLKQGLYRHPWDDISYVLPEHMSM
In short: (§4)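 Liver citrate lyase activity measured across varying concentrations of homologue. Ki (mM) determined from a Dixon plot.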

[11] = target: T1, ATP-citrate synthase; experiment: Inhibition against ATP-citrate lyase in rat liver; format: tissue-based; in short: as §4
[12] = tested on: Rattus norvegicus; experiment: Hypolipidemic activity in rats by evaluating the plasma cholesterol level at a dose of 10 mg/kg for seven days; format: functional
In short: (§5)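 Male Lewis rats, 150–180 g, fed standard chow ad libitum. Compound given orally as a suspension in 1% aqueous tylose; controls received vehicle. Blood taken from the retrobulbar venous plexus 3 h after dosing. Plasma cholesterol and triacylglycerols measured spectrophotometrically with enzymatic kits.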

[13] = tested on: Rattus norvegicus; experiment: Hypolipidemic activity in rats by evaluating the plasma triacylglycerol level at a dose of 10 mg/kg for seven days; format: functional; in short: as §5
[14] = species on record: Rattus norvegicus; experiment: Hypolipidemic activity in rats by evaluating the plasma cholesterol level at 0.1%(w/w) in diet for three days
[15] = target: T1, ATP-citrate synthase; experiment: Inhibition against ATP-citrate lyase in liver.; format: tissue-based
In short: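 Liver ATP-citrate lyase activity was followed across varying inhibitor concentrations, and Ki was derived from a Dixon plot. The methods otherwise refer to an earlier report.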

[16] = target: T1, ATP-citrate synthase; experiment: Inhibition against ATP-citrate lyase in rat liver.; in short: as §4
[17] = species on record: Rattus norvegicus; experiment: Hypolipidemic activity in rats by evaluating the plasma triacylglycerol level at 0.15 (% w/w)in diet; format: functional
In short: (§6)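 Hebrew University strain rats, 140–160 g, starved 48 h, then pair-refed for 3 consecutive nights a 15-g meal of high-carbohydrate fat-free powdered diet, with or without analogue mixed into the diet at the stated % (w/w). The morning after the last meal, 10 mCi 3H2O in saline given ip; rats killed 1 h later. Readouts: liver lipid 3H2O incorporation, plasma lipids, peroxisomal enoyl-CoA hydratase, CN-insensitive palmitoyl-CoA oxidation. Mean ± SD, n = 4.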

[18] = species on record: Rattus norvegicus; experiment: Inhibition of lipid synthesis, evaluated by incorporation of 3H20 at 0.15(w/w) into liver cholesterol in rat; format: functional
[19] = target: Enoyl-CoA hydratase (Rattus norvegicus) (UniProt P07896); experiment: Liver peroxisomal palmitoyl-CoA oxidation activity in rats, at 0.30(w/w) in diet; in short: as §6
Sequence of Enoyl-CoA hydratase (Rattus norvegicus) (P07896 whole entry): as the sequence (P07896 whole entry, looked up) above

[20] = species on record: Rattus norvegicus; experiment: Hypolipidemic activity in rats by evaluating the plasma cholesterol level at 0.15 dose (% w/w) in diet; format: functional; in short: as §6
[21] = species on record: Rattus norvegicus; experiment: Hypolipidemic activity in rats by evaluating the plasma triacylglycerol level at 0.00 (% w/w)in diet; format: functional; in short: as §6
[22] = target: Enoyl-CoA hydratase (Rattus norvegicus) (UniProt P07896); experiment: Liver peroxisomal enoyl-CoA hydratase activity in rats, at 0.00(w/w) in diet; in short: as §6
[23] = species on record: Rattus norvegicus; experiment: Hypolipidemic activity in rats by evaluating the plasma cholesterol level at 0.30 dose (% w/w) in diet; format: functional; in short: as §6
[24] = species on record: Rattus norvegicus; experiment: Inhibition of lipid synthesis, evaluated by incorporation of 3H20 at 0.00(w/w) into liver cholesterol in rat; format: functional
[25] = species on record: Rattus norvegicus; experiment: Inhibition of lipid synthesis, evaluated by incorporation of 3H20 at 0.30(w/w) into liver cholesterol in rat; format: functional
[26] = target: Enoyl-CoA hydratase (Rattus norvegicus) (UniProt P07896); experiment: Liver peroxisomal palmitoyl-CoA oxidation activity in rats, at 0.15(w/w) in diet; in short: as §6
[27] = species on record: Rattus norvegicus; experiment: Inhibition of lipid synthesis, evaluated by incorporation of 3H20 at 0.30(w/w) into liver saponified fatty acids in rat; format: functional
[28] = species on record: Rattus norvegicus; experiment: Hypolipidemic activity in rats by evaluating the plasma cholesterol level at 0.00 dose (% w/w) in diet; format: functional; in short: as §6
[29] = species on record: Rattus norvegicus; experiment: Hypolipidemic activity in rats by evaluating the plasma triacylglycerol level at 0.30 (% w/w)in diet; format: functional; in short: as §6
[30] = species on record: Rattus norvegicus; experiment: Inhibition of lipid synthesis, evaluated by incorporation of 3H20 at 0.00(w/w) into liver saponified fatty acids in rat; format: functional
[31] = target: Enoyl-CoA hydratase (Rattus norvegicus) (UniProt P07896); experiment: Liver peroxisomal palmitoyl-CoA oxidation activity in rats, at 0.00(w/w) in diet; in short: as §6

Row | SMILES | Incorporation [2] [%] | Activity [3] [%] | Activity (uM min-1 mg-1) [4] | residual activity [5] [%] | IC50 [6] [µM] | Fatty acid synthesis (% of untreated control) [7] [%] | Activity (uM min-1 mg-1) [8] | IC50 [9] [µM] | Activity (mg) [12] [%] | Hypolipidemic activity [13] [%] | also measured
1 | CC(C)(C/C=C\c1ccc(/C=C\CC(C)(C)CC(=O)O)cc1)CC(=O)O | 97 | 98 | 4.5 | 72 | – | – | – | – | – | – | Activity [1]: 47%
2 | CC(C)(CCCCCCCCCCCCCCC(C)(C)CC(=O)O)CC(=O)O | – | – | – | – | 300 | 113 | 5 | 300 | – | – | Ki [10]: 260 µM
3 | CC(C)(CCCCCCCCCCCCCCCCC(C)(C)CC(=O)O)CC(=O)O | – | – | – | – | 400 | 158 | 3.5 | 400 | – | – | Ki [10]: 320 µM
4 | CC(C)(CCCCCCC(C)(C)CC(=O)O)CC(=O)O | – | – | – | – | 300 | 80 | 7.5 | 200 | – | – | Ki [11]: 310 µM
5 | CC(C)(CCCc1ccc(CCCC(C)(C)CC(=O)O)cc1)CC(=O)O | 65 | 84 | 12 | 63 | – | – | – | – | – | – | Activity [1]: 36%
6 | CC(C)(CCCCCCCCCCCCC(C)(C)CC(=O)O)CC(=O)O | – | – | – | – | 150 | 48 | 17.5 | 150 | 73 | 130 | Ki [10]: 46 µM
7 | CC(C)(C/C=C\c1ccc(/C=C/CC(C)(C)CC(=O)O)cc1)CC(=O)O | 37 | 25 | 10.5 | 50 | – | – | – | – | – | – | Activity [1]: 37%
8 | CC(C)(C/C=C/c1ccc(/C=C/CC(C)(C)CC(=O)O)cc1)CC(=O)O | 57 | 41 | 18.6 | 57 | – | – | – | – | – | – | Activity [1]: 28%
9 | CC(C)(CCCC1CCC(CCCC(C)(C)CC(=O)O)CC1)CC(=O)O (stereo not given) | 71 | 63 | 14 | 79 | – | – | – | – | – | – | Plasma cholesterol [14]: 42 mg %
10 | CC(C)(CCCCCCCCCCCC(C)(C)CC(=O)O)CC(=O)O | – | – | – | – | – | – | – | – | 73 | 113 | –
11 | CC(C)(CCCCCCCCCCC(C)(C)CC(=O)O)CC(=O)O | 40 | 49 | 10.7 | 48 | 80 | 29 | 31 | 80 | 58 | 111 | Plasma cholesterol [14]: 32 mg %; Ki [15]: 16 µM
12 | CC(C)(CCCCCCCCC(C)(C)CC(=O)O)CC(=O)O | – | – | – | – | 100 | 66 | 16.3 | 100 | 70 | 126 | Ki [16]: 56 µM
13 | O=C(O)CC(CCCCCCCCCCC(CC(=O)O)(c1ccccc1)c1ccccc1)(c1ccccc1)c1ccccc1 | – | – | – | – | – | – | – | – | – | – | Activity (mg) [17]: 127%; Activity (umol/g.of liver 75.min) [18]: 4.3 µmol/g liver/75 min; Activity (nmol/mg.of protein. min) (nmol/mg protein/min) [19]: 7.2; Activity (mg) [20]: 70%; Activity (mg) [21]: 131%; Activity (umol/mg.of protein. min) (µmol/mg protein/min) [22]: 0.45; Activity (mg) [23]: 58%; Activity (umol/g.of liver 75.min) [24]: 3.9 µmol/g liver/75 min; Activity (umol/g.of liver 75.min) [25]: 3.4 µmol/g liver/75 min; Activity (nmol/mg.of protein. min) (nmol/mg protein/min) [26]: 4.4; Activity (umol/g.of liver 75.min) [27]: 123 µmol/g liver/75 min; Activity (mg) [28]: 70.5%; Activity (mg) [29]: 101%; Activity (umol/g.of liver 75.min) [30]: 118 µmol/g liver/75 min; Activity (nmol/mg.of protein. min) (nmol/mg protein/min) [31]: 4.8
14 | CC(C)(CCCCCCCCCC(C)(C)CC(=O)O)CC(=O)O | – | – | – | – | – | – | – | – | 72 | 112 | –
